In experiment [1] the target is DNA topoisomerase 2-alpha (Homo sapiens) (UniProt P11388). Description: Inhibition of human topoisomerase 2alpha assessed as relaxation of supercoiled DNA pBR322 at 2 uM relative to etoposide. The method in brief: (§1)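 Human topo IIα (2 units) with 200 ng supercoiled pBR322 in 10 mM Tris-HCl pH 7.9, 50 mM NaCl, 5 mM MgCl2, 1 mM EDTA, 1 mM ATP, 15 µg/mL BSA, 30 min at 30 °C. Compounds at 2 or 10 µM, from 20 mM DMSO stocks. Stopped with EDTA. Products on 1% agarose, stained with ethidium bromide. Supercoiled DNA quantified under UV.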

The subject of another experiment is HCT-116. As to the kind of experiment: Cytotoxicity against human HCT116 cells. It counts as functional, cell-based. The method in brief:
(§2)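 Cells seeded at 2–4 × 10⁴ per well, grown overnight in medium with 10% FBS at 37 °C under 5% CO₂. On day 2 the medium was replaced with medium holding graded compound concentrations. Absorbance was read at 450 nm. IC50 came from a four-parameter logistic fit. Mean ± SD of three experiments, each in triplicate.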

A further experiment deals with HeLa. As to the kind of experiment: Cytotoxicity against human HeLa cells. It counts as functional, cell-based. The method in brief:
as §2

A further experiment deals with HL-60. Description: Cytotoxicity against human HL60 cells. It counts as functional, cell-based. The method in brief:
as §2

The target of experiment [2] is DNA topoisomerase 2-alpha (Homo sapiens) (UniProt P11388). Description: Inhibition of human topoisomerase 2alpha assessed as relaxation of supercoiled DNA pBR322 at 10 uM relative to etoposide. The method in brief: as §1
A further experiment relates to MDA-MB-231. As to the kind of experiment: Cytotoxicity against human MDA-MB-231 cells. The format is functional, cell-based. The essentials: as §2
Another experiment has as its system DU-145. As to the kind of experiment: Cytotoxicity against human DU145 cells. The format is functional, cell-based. The method in brief:
as §2

The species entered for experiment [3] is Bos taurus. As to the kind of experiment: Inhibition of calf thymus topoisomerase 1 assessed as relaxation of supercoiled DNA pBR322 at 2 uM relative to camptothecin.
The species entered for experiment [4] is Bos taurus. Description: Inhibition of calf thymus topoisomerase 1 assessed as relaxation of supercoiled DNA pBR322 at 20 uM relative to camptothecin.

Each structure is given as a SMILES string.

DNA topoisomerase 2-alpha (Homo sapiens), sequence (P11388 whole entry): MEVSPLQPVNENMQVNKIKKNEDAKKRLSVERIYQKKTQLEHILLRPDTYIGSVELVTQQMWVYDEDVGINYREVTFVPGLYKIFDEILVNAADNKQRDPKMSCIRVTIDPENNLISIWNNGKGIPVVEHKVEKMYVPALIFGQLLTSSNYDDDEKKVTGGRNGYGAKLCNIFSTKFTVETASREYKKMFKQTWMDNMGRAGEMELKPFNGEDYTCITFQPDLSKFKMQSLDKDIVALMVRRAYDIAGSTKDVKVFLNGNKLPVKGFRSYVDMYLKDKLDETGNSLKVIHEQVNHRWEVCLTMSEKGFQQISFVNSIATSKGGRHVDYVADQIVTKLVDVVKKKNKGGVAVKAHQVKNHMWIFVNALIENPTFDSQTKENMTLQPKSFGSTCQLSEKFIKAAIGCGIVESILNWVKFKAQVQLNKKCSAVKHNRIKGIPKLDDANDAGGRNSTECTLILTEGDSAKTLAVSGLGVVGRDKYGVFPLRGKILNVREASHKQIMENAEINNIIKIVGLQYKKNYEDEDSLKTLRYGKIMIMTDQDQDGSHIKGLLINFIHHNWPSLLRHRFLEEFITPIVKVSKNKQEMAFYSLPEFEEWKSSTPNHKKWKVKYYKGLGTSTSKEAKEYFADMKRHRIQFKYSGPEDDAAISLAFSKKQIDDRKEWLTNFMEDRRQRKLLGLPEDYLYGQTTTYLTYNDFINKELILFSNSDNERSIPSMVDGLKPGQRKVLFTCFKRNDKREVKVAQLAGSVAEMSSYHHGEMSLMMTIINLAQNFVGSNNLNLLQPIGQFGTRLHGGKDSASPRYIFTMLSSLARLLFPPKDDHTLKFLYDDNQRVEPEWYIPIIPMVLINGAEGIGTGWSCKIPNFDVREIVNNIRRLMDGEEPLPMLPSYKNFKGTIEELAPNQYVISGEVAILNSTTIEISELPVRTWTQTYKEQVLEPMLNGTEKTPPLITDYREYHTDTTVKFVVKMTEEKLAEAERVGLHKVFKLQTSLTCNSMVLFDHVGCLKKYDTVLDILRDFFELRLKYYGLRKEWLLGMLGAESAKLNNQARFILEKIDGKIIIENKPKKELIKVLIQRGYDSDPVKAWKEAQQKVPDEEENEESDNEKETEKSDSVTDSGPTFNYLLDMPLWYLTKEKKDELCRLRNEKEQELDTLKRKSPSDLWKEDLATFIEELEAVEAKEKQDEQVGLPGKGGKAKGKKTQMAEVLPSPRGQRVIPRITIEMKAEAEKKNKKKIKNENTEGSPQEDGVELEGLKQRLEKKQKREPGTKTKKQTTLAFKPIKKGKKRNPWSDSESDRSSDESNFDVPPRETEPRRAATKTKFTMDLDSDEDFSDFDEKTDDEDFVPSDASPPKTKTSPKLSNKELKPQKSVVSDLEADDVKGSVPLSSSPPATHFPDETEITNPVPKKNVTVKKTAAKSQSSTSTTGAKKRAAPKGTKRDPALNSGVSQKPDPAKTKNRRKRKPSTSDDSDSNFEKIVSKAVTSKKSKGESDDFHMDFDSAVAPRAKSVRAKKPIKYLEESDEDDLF

With `N[C@H]1CCN(c2c(F)cc3c(=O)c(C(=O)O)cn4c3c2Oc2nc(O)ncc2-4)C1`, the inhibition – broadly, the drop in the measured response relative to a control, in per cent – in experiment [1] was 0%; in experiment [2] it was 28.8%; in the experiment filed under Bos taurus [3], 32.4%; in the experiment listed under Bos taurus [4] it was 0%. The IC50 (commonly the concentration that inhibits the measured activity by half) in the experiment on HCT-116 was greater than 50000 nM; in the experiment with HeLa it was greater than 50 µM; in the experiment on HL-60, greater than 50000 nM; in the experiment on MDA-MB-231, greater than 50 µM; in the experiment on DU-145, greater than 50 µM.

Take `COc1cccc2c1C(=O)c1c(O)c3c(c(O)c1C2=O)C[C@@](O)(C(=O)CO)C[C@@H]3O[C@H]1C[C@H](N)[C@H](O)[C@H](C)O1` [DOXORUBICIN]: the IC50 in the experiment with HCT-116 amounted to 1100 nM; in the experiment on HeLa, 3.09 µM; in the experiment on HL-60, 720 nM; with MDA-MB-231, 1.39 µM; in the experiment on DU-145 it was 1.57 µM.

Take `N[C@H]1CCN(c2c(F)cc3c(=O)c(C(=O)O)cn4c3c2Oc2ccccc2-4)C1`: the inhibition in experiment [1] worked out at 89.1%; in experiment [2], 89.4%; in the experiment filed under Bos taurus [3], 88.9%; in the experiment filed under Bos taurus [4], 90.2%. The IC50 in the experiment with HCT-116 amounted to 870 nM; in the experiment on HeLa, 2.33 µM; in the experiment with HL-60, 2400 nM; in the experiment on MDA-MB-231, 4.34 µM; with DU-145 it was 1.82 µM.

In the case of `N[C@H]1CCN(c2c(F)cc3c(=O)c(C(=O)O)cn4c3c2Sc2ccccc2-4)C1`, the inhibition in experiment [1] was 57%; in experiment [2], 91.7%; in the experiment filed under Bos taurus [3], 45.1%; in the experiment listed under Bos taurus [4] it was 97.2%. Also, the IC50 in the experiment on HCT-116 turned out to be 2410 nM; in the experiment on HeLa it was 5.08 µM; in the experiment on HL-60, 11500 nM; in the experiment on MDA-MB-231, 19.2 µM; in the experiment with DU-145, 19.3 µM.

Take `N[C@H]1CCN(c2c(F)cc3c(=O)c(C(=O)O)cn4c3c2Oc2cc(S(=O)(=O)O)c3ccccc3c2-4)C1`: the inhibition in [1] was found to be 1.9%; in experiment [2], 24.7%; in the experiment filed under Bos taurus [3], 39.1%; in the experiment listed under Bos taurus [4] it was 25%. In addition, the IC50 is greater than 50000 nM with HCT-116; greater than 50 µM in the experiment with HeLa; greater than 50000 nM with HL-60; greater than 50 µM in the experiment with MDA-MB-231; greater than 50 µM with DU-145.

Consider `N[C@H]1CCN(c2c(F)cc3c(=O)c(C(=O)O)cn4c3c2Oc2ccc([N+](=O)[O-])cc2-4)C1`, for which the inhibition in experiment [1] was determined as 26%; in [2] it was 91.6%; in the experiment filed under Bos taurus [3], 65.7%; in the experiment listed under Bos taurus [4] it was 95.3%. The IC50 came to 7450 nM in the experiment with HCT-116; 17.7 µM in the experiment on HeLa; 9930 nM in the experiment on HL-60; 19.8 µM in the experiment on MDA-MB-231; 13.8 µM with DU-145.

`O=C(O)c1cn2c3c(c(F)c(F)cc3c1=O)Oc1ccccc1-2`: the inhibition in [1] was 0.5%; in experiment [2], 82.4%; in the experiment listed under Bos taurus [3], 53.5%; in the experiment listed under Bos taurus [4] it was 96.6%. For the same molecule, the IC50 in the experiment on HCT-116 is 6300 nM; with HeLa, greater than 50 µM; in the experiment on HL-60 it was greater than 50000 nM; in the experiment on MDA-MB-231, greater than 50 µM; with DU-145, greater than 50 µM.

In the case of `N[C@H]1CCN(c2c(F)cc3c(=O)c(C(=O)O)cn4c3c2Oc2ccc(Cl)cc2-4)C1`, the inhibition in experiment [1] worked out at 89%; in experiment [2], 88.6%; in the experiment listed under Bos taurus [3] it was 87.9%; in the experiment filed under Bos taurus [4] it was 86.1%. Besides, the IC50 with HCT-116 is 2560 nM; with HeLa it was 2.01 µM; with HL-60, 1630 nM; with MDA-MB-231, 19.3 µM; with DU-145, 17.6 µM.

For `COc1cc([C@@H]2c3cc4c(cc3[C@@H](O[C@@H]3O[C@@H]5CO[C@@H](C)O[C@H]5[C@H](O)[C@H]3O)[C@H]3COC(=O)[C@H]23)OCO4)cc(OC)c1O` [ETOPOSIDE], the figures for the inhibition in [1] and in experiment [2] were 0.7% and 40.9%, respectively. The IC50 in the experiment with HCT-116 worked out at 15100 nM; in the experiment with HeLa, 18.2 µM; with HL-60, 1440 nM; in the experiment on MDA-MB-231 it was 16.2 µM; with DU-145, 29.8 µM.

Regarding `CC[C@@]1(O)C(=O)OCc2c1cc1n(c2=O)Cc2cc3ccccc3nc2-1` [CAMPTOTHECIN], the IC50 with HCT-116 worked out at 1000 nM; in the experiment with HeLa, 1.08 µM; in the experiment on HL-60 it was 13 nM; with MDA-MB-231, 4.16 µM; in the experiment on DU-145, 3.2 µM. Besides, the inhibition in the experiment filed under Bos taurus [3] is 63.3%; in the experiment filed under Bos taurus [4] it was 84.1%.

For the origin of these results see ChEMBL document CHEMBL1140840, “New insight for fluoroquinophenoxazine derivatives as possibly new potent topoisomerase I inhibitor” (Bioorg Med Chem Lett, 2008).
